Tb MetRS inh – blocks T. brucei methionyl-tRNA synthetase activity; purified T. brucei MetRS, ATP depletion, Kinase-Glo luminescence; inhibition, % at 11.9 µM; 0.4% of 360,000 active; AID 624268;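 active = inhibition above a per-plate cutoff of the control wells' mean inhibition plus 3 SD, cut at about 5.5% in these data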;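 note: 0% = DMSO wells median and 100% = median of wells with control inhibitor compound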
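assay system = parasite MetRS enzyme | timing = 15 min preincubation, 2 h reaction, all 25 °C | evaluation = percent inhibition relative to median high and low control wells | medium = HEPES buffer containing pyrophosphatase, BSA, spermine, DTT | compound = single dose, 11.9 µM final nominal, 0.9% final DMSO | detection = Kinase-Glo luminescence, ATP depletion format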
MC4R antag cAMP – blocks human MC4R cAMP signaling; MC4R-expressing cells, MTII-stimulated cAMP, LANCE TR-FRET; 0.48% of 360,000 active; P32245; AID 540295; inhibition, % at 6.5 µM;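 active = inhibition above its plate's cutoff, the mean of tested wells on that plate plus 3 SD, cut at about 29% in these data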;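 note: 0% = Melanotan II alone and 100% = Melanotan II plus saturating MCL0020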
Target sequence (P32245 whole entry, looked up): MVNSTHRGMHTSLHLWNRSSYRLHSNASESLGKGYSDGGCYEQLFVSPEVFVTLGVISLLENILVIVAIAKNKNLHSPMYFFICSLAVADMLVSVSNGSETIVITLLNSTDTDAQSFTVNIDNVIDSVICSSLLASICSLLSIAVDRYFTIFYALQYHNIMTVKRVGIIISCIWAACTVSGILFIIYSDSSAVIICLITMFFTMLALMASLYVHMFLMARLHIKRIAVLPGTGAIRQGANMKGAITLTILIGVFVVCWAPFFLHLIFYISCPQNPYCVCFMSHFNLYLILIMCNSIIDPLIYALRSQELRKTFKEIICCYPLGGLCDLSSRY
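material = U2OS cells stably expressing human melanocortin 4 receptor (MC4R) | also added = Melanotan II challenge | dosing = single nominal compound dose of 6.5 µM | detection = TR-FRET with Eu-cAMP and labeled anti-cAMP, 671 nm | replication = singlicate | timing = compound 30 min, challenge 1 h, detection 1 h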
iPSC survival up – increases survival of single human iPS cells; hiPSC single-cell survival, ATPlite luminescence; 100% = ROCK inhibitor wells, 0% = DMSO; survival enhancement, % at 20 µM; 0.044% of 360,000 active; in the data active = survival enhancement above about 18%;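 note: cells exposed to compounds for 16 hours before the ATP read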
MC4R ag barr – agonists of human melanocortin 4 receptor (MC4R) beta-arrestin. U2OS MC4R beta-arrestin complementation, luminescence; percent of melanotan II response, DMSO zero. 0.98% of 360,000 active. P32245. activation, % at 8.9 µM;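 active = activation above a per-plate cutoff, the mean activation of sample wells on that plate plus 3 SD, cut at about 8% in these data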
Exocytosis inh – blocks lytic granule exocytosis | inhibition, % at 10 µM | AID 651702 | TALL-104 LAMP-1 surface exposure, flow cytometry; cells stimulated with thapsigargin and PMA | 0.66% of 360,000 active;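 active = inhibition above about 55%, limit read from the data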
ABCB6 inh MLPCN – human ABCB6 transporter inhibition; 0.19% of 360,000 active; Q9NP58; AID 602162; K562-ABCB6 porphyrin accumulation, flow cytometry, 1 h; active compounds read low; fluorescence ratio to DMSO, % at 10 µM;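 active = fluorescence ratio to DMSO below 75%, the collection mean minus 3 SD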;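 note: signal is porphyrin accumulated inside mitochondria; 100% equals median channel fluorescence of DMSO control wells; lower ratio means ABCB6 inhibition with less porphyrin fluorescence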
cAMP nonselect – nonselective cAMP signaling inhibitor, MC4R antagonist counter-screen; shares compounds with MC4R antag cAMP; parental U2OS, forskolin cAMP, LANCE TR-FRET; inhibition, % at 6.5 µM; 26% of 1,600 active; AID 602193;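 active = mean inhibition over triplicates above the low-control well mean plus 3 SD, set per campaign, cut at about 13% in these data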;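 note: signal is single emission at 671 nm which falls as cellular cAMP rises; 0% = forskolin-stimulated wells and 100% = buffer without forskolin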
MC4R cAMP antag – human MC4R cAMP antagonism confirmation | MC4R-expressing cells, MTII-stimulated cAMP, TR-FRET | AID 602195 | shares compounds with MC4R antag cAMP | 27% of 1,600 active | inhibition, % at 6.5 µM; in the data active = inhibition above about 29%;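 note: 0% = agonist stimulated wells alone and 100% = agonist stimulated wells plus saturating reference antagonist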
* hit, by the source's call. Sampled rows, rich in hits. Any-hit rate of the full collection: about 2.6%.

Screening O=C(C#Cc1ccccc1)c1ccccc1 returned Tb MetRS inh 0, MC4R antag cAMP 51*, iPSC survival up -5, MC4R ag barr -1, Exocytosis inh 7, ABCB6 inh MLPCN 104, cAMP nonselect 29* and MC4R cAMP antag 36*.
For COc1cccc(CC(=O)Nc2nc(-c3cc(OC)ccc3OC)cs2)c1 the results were Tb MetRS inh 0, MC4R antag cAMP 34*, iPSC survival up 1, MC4R ag barr 5, Exocytosis inh -6, ABCB6 inh MLPCN 97, cAMP nonselect 1 and MC4R cAMP antag 1.
CC(=O)Nc1ccc(NC2=Nc3ccccc3N3C2=Nc2c(c(C)nn2-c2ccccc2)C3c2ccccc2)cc1 (stereo unspecified) was read as Tb MetRS inh -1, MC4R antag cAMP 5, iPSC survival up -1, MC4R ag barr 0, Exocytosis inh 58* and ABCB6 inh MLPCN 90.
Screening CC(C)(C)NC(=O)NC(=O)COC(=O)CNC(=O)c1cc(Cl)cc([N+](=O)[O-])c1 returned Tb MetRS inh 0, MC4R antag cAMP 30*, iPSC survival up 0, MC4R ag barr -6, Exocytosis inh -2, ABCB6 inh MLPCN 91, cAMP nonselect 11 and MC4R cAMP antag 12.
CCOC(=O)CNC(=S)N(CCCN1CCCCCC1)Cc1cccs1 was read as Tb MetRS inh 0, MC4R antag cAMP 34*, iPSC survival up 2, MC4R ag barr 0, Exocytosis inh 0, ABCB6 inh MLPCN 95, cAMP nonselect 1 and MC4R cAMP antag 0.
For c1ccc(SCCN2CCN(c3ccccc3)CC2)cc1 the results were Tb MetRS inh -2, MC4R antag cAMP -4, iPSC survival up 0, MC4R ag barr 2, Exocytosis inh -13 and ABCB6 inh MLPCN 96.
`O=C(c1cccs1)N(Cc1nc2sc3c(c2c(=O)[nH]1)CCCC3)C1CCCC1` gave Tb MetRS inh 0, MC4R antag cAMP 30*, iPSC survival up 1, MC4R ag barr 4, Exocytosis inh -3, ABCB6 inh MLPCN 87, cAMP nonselect -14 and MC4R cAMP antag -28.
Screening N#Cc1nc(COc2ccccc2)oc1N1CCCCCC1 returned Tb MetRS inh 0, MC4R antag cAMP 9, iPSC survival up 1, MC4R ag barr -1, Exocytosis inh 6 and ABCB6 inh MLPCN 103.
CC1(C)CC(=O)c2c(O)cc(OCC(=O)NCCc3ccc(S(N)(=O)=O)cc3)cc2O1 was read as Tb MetRS inh 0, MC4R antag cAMP -6, iPSC survival up -3, MC4R ag barr 2, Exocytosis inh -5 and ABCB6 inh MLPCN 95.
O=Cc1cc(N=Nc2ccccc2Cl)ccc1O was read as Tb MetRS inh 1, MC4R antag cAMP 14, iPSC survival up 0, MC4R ag barr -2, Exocytosis inh 62* and ABCB6 inh MLPCN 93.
Screening Cc1ccc(F)c(NC(=O)c2cncn2-c2ccccc2)c1 returned Tb MetRS inh 0, MC4R antag cAMP 30*, iPSC survival up 1, MC4R ag barr -1, Exocytosis inh 4, ABCB6 inh MLPCN 100, cAMP nonselect 0 and MC4R cAMP antag -9.
Screening NC(=O)NCc1cccc(Cl)c1 returned Tb MetRS inh 0, MC4R antag cAMP 7, iPSC survival up 3, MC4R ag barr -1, Exocytosis inh 1 and ABCB6 inh MLPCN 100.
Screening Cc1cccc(C)c1NC(=O)C(c1ccncc1)n1c(=O)c(-c2cc3ccccc3[nH]2)nc2ccccc21 (stereo unspecified) returned Tb MetRS inh 0 and Exocytosis inh 11.
For Clc1cc(Cl)cc(Nc2ncn[nH]2)c1 the results were Tb MetRS inh 0, MC4R antag cAMP -3, iPSC survival up 2, MC4R ag barr -1, Exocytosis inh 0 and ABCB6 inh MLPCN 92.
`O=[N+]([O-])c1cc2c(cc1Br)CCN2` gave Tb MetRS inh 0, MC4R antag cAMP 1, iPSC survival up -1, MC4R ag barr -2, Exocytosis inh 0 and ABCB6 inh MLPCN 95.
Screening CCOc1ccccc1N(C(=O)c1snc(C(N)=O)c1N)C(C(=O)NCc1ccccc1)c1ccc(O)cc1 (stereo unspecified) returned Tb MetRS inh 0, MC4R antag cAMP 31*, iPSC survival up 0, MC4R ag barr -2, Exocytosis inh 42, ABCB6 inh MLPCN 94, cAMP nonselect 2 and MC4R cAMP antag 5.
For COC(=O)c1c(NC(C)=O)sc2c1CCCC2 the results were Tb MetRS inh 0, MC4R antag cAMP 8, iPSC survival up 2, MC4R ag barr -1, Exocytosis inh -1 and ABCB6 inh MLPCN 100.
COC(=O)CSc1[nH]c2ccc(F)cc2c1[N+](=O)[O-] was read as Tb MetRS inh 1, MC4R antag cAMP 34*, iPSC survival up 0, MC4R ag barr -3, Exocytosis inh 22, ABCB6 inh MLPCN 98, cAMP nonselect 4 and MC4R cAMP antag 28.
CC(C)CCSc1nnc(Cn2c(=O)sc3ccccc32)n1C was read as Tb MetRS inh 1, MC4R antag cAMP 3, iPSC survival up -1, MC4R ag barr -2, Exocytosis inh -5 and ABCB6 inh MLPCN 97.
Screening COc1ccccc1-n1c(SCC(N)=O)nnc1-c1ccccc1 returned Tb MetRS inh -1, MC4R antag cAMP 5, iPSC survival up 3, MC4R ag barr 0, Exocytosis inh -2 and ABCB6 inh MLPCN 92.
`Cc1ccc(CC2C(=O)N(c3ccccc3)C(=O)C2C)cc1` (stereo unspecified) gave Tb MetRS inh 0, MC4R antag cAMP 32*, iPSC survival up 1, MC4R ag barr 0, Exocytosis inh 1, ABCB6 inh MLPCN 110, cAMP nonselect -1 and MC4R cAMP antag 3.
Screening CC(=O)n1cc(N(C(=O)CCl)c2ccc(C)cc2)c2ccccc21 returned Tb MetRS inh 0, MC4R antag cAMP 46*, iPSC survival up 0, MC4R ag barr 17*, Exocytosis inh -1, ABCB6 inh MLPCN 81, cAMP nonselect -21 and MC4R cAMP antag 45*.
